KCNQ1 act = potentiates or activates the human KCNQ1 potassium channel. P51787. CHO-K1 KCNQ1, thallium flux FluxOR fluorescence; active compounds read high. B-score at 10 µM. 310,000 tested, 0.35% active;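 active = fluorescence ratio B-score, a plate-corrected score, at least three library SD, with initial intensity B-score within 5 SD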
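assay system = CHO-K1 cells stably expressing KCNQ1 | medium = assay buffer, equal DMSO in all wells | timing = 37 °C overnight plating, 90-min dark dye load, 20-min compound pretreatment | measured by = kinetic FluxOR thallium fluorescence, 10-s 1-Hz baseline, 110-s post-stimulus read | measure = fluorescence change relative to baseline, converted to B score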
hERG protect = compounds protecting human hERG from proarrhythmic drug block; CHO-hERG, FluxOR thallium flux, dofetilide IC70 present; 310,000 tested, 0.51% active; activation (rescue from dofetilide block), less the hit threshold, % at 10 µM;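 active = activation above the mean of controls blocked by dofetilide plus 5 SD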;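 also: thallium influx through hERG after potassium depolarization seen as dye fluorescence rise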
KCNK3 block = human KCNK3 channel inhibition, primary screen. O14649. 340,000 tested, 0.84% active. AID 602410. CHO-KCNK3 thallium flux, FluxOR fluorescence; active compounds read low. B-score at 10 µM;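 active = B-score under library mean minus 4 SD, starting fluorescence ratio at most library mean plus 5 SD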;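 also: more negative B-score means stronger inhibition of thallium flux through KCNK3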
KCNK9 inh = human KCNK9 channel inhibition | Q9NPC2 | HEK293 KCNK9, FluxOR thallium flux fluorescence; active compounds read low | B-score at 10 µM | 310,000 tested, 1.2% active | AID 488922;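 active = ratio B-score over 3 SD below the library mean, with starting fluorescence within 5 SD of its mean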;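 also: negative B-score means less thallium flux so channel inhibition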
Kir21 inh = inhibitors of mouse Kir2.1 inward-rectifier potassium channel. P35561. HEK293-Kir2.1, FluxOR thallium flux fluorescence; active compounds read low. B-score at 10 µM. 310,000 tested, 0.85% active;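 active = fluorescence ratio B-score at or below minus 3 SD of library scores, with starting-brightness B-score within 2 SD, cut at about -4.2 in these data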;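 also: channel flux triggered by added potassium and thallium sulfate stimulus; B-score of peak minus minimum fluorescence over baseline after thallium stimulus; more negative B-score means stronger Kir2.1 block with less thallium influx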
Target sequence (P35561 whole entry, looked up): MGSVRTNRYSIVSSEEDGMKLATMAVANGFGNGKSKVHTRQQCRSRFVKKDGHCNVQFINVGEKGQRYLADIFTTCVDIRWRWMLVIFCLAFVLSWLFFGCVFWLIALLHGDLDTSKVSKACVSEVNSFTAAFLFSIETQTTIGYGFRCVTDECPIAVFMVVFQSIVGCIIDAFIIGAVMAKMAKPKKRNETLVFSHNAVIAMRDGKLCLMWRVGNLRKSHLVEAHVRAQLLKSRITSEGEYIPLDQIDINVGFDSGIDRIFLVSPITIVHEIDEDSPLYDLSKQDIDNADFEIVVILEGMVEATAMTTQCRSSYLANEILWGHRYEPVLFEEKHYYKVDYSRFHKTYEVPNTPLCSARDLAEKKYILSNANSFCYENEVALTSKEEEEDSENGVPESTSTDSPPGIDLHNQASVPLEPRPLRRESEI
KCNQ1 block = inhibitors of human KCNQ1 potassium channel; P51787; CHO-K1 KCNQ1, FluxOR thallium flux fluorescence; active compounds read high; B-score at 10 µM; 310,000 tested, 1.3% active; AID 2642;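 active = compounds whose thallium flux B-score, printed positive for inhibition, exceeds three library SD while starting fluorescence stays within three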;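 also: channel opened by potassium depolarization with thallium stimulus after 20 min compound exposure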
KCNQ1 inh valid = human KCNQ1 channel inhibition, validation assay; shares compounds with KCNQ1 block; KCNQ1 cell line, FluxOR thallium flux fluorescence; inhibition, % at 10 µM; 1,600 tested, 93% active;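 active = primary screen active, with duplicate mean exceeding buffer control mean plus 3 SD of buffer wells, cut at about 28% in these data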;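 also: 0% = buffer control ratio and 100% = XE991 inhibitor control ratio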
CHO KCNQ1 ctr = KCNQ1 inhibitor counter-screen hit in parental CHO cells | shares compounds with KCNQ1 block | 1,600 tested, 21% active | fluorescence ratio (Tl flux) at 10 µM | parental CHO-K1, FluxOR thallium flux fluorescence ratio; active compounds read low; zero means no signal rise above baseline;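 active = mean of duplicate thallium-flux fluorescence ratios in parental host cells more than 5 SD below the buffer control mean, cut at about 0.38 in these data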;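 also: ratio is peak minus minimum fluorescence divided by baseline fluorescence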
KCNQ1 ephys val = blocks human KCNQ1 current in automated patch clamp | shares compounds with KCNQ1 block | KCNQ1-CHO cells | calls only at 10 µM | 490 tested, 20% active | AID 624120;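 active = KCNQ1 current drop exceeding 3 SD of negative control wells, seen in both duplicate runs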;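 also: steady state current during a 2 s step from -80 to +40 mV; negative values mean current inhibition and positive values mean potentiation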
KCNQ2 spec = rat KCNQ2 inhibition in KCNQ1 inhibitor specificity screen. inhibition, % at 10 µM. shares compounds with KCNQ1 block. KCNQ2 cells, FluxOR thallium flux fluorescence. 1,600 tested, 71% active;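 active = mean percent inhibition of the KCNQ2 thallium signal more than 5 SD above the buffer-only control wells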;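 also: KCNQ2 expressed in CHO cells; 0% = buffer control wells and 100% = XE-991 inhibitor control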
KCNQ1 KCNE1 spec = KCNQ1 inhibitor that also blocks human KCNQ1/KCNE1 channel; shares compounds with KCNQ1 block; KCNQ1/KCNE1 cells, FluxOR thallium flux fluorescence; inhibition, % at 10 µM; 1,600 tested, 77% active; AID 652147;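 active = mean percent inhibition of duplicate wells above the buffer-only control mean plus 3 SD of those controls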;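 also: 0% = buffer only wells and 100% = XE-991 inhibitor control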
The depositor's hits bear a star. In the library only some 3.7% were active in any assay of this set; here they are far more common.

CCc1nnc(NS(=O)(=O)c2ccc(NC(=O)c3ccccc3O)cc2)s1 was read as KCNQ1 act inactive, hERG protect -7, KCNK3 block inactive, KCNK9 inh inactive, Kir21 inh 0.02 and KCNQ1 block inactive.
Screening COc1ccc(-c2nc3cc(C)ccn3c2NCc2ccc3c(c2)OCO3)cc1 returned KCNQ1 act inactive, hERG protect -25, KCNK3 block inactive, KCNK9 inh inactive, Kir21 inh -1.4, KCNQ1 block 7*, KCNQ1 inh valid 98*, CHO KCNQ1 ctr 0.46, KCNQ1 ephys val inactive, KCNQ2 spec 89%* and KCNQ1 KCNE1 spec 136%*.
Screening CC(C)c1ccc(NC(=O)c2ccc(NS(C)(=O)=O)cc2)cc1 returned KCNQ1 act inactive, hERG protect -11, KCNK3 block inactive, KCNK9 inh inactive, Kir21 inh -2.9 and KCNQ1 block inactive.
`O=C(CCN1CCC(c2ccccc2)C1)c1ccc2c(c1)OCCO2` (stereo not drawn) gave KCNQ1 act inactive, hERG protect -16, KCNK3 block inactive, KCNK9 inh inactive, Kir21 inh -2.3, KCNQ1 block 6*, KCNQ1 inh valid 45*, CHO KCNQ1 ctr 0.43, KCNQ2 spec 60%* and KCNQ1 KCNE1 spec 56%*.
CC(C)CC(=O)NC(=S)Nc1nc(-c2ccc(Cl)cc2)cs1 was read as KCNQ1 act inactive, hERG protect -4, KCNK3 block inactive, KCNK9 inh inactive, Kir21 inh -0.9 and KCNQ1 block inactive.
Screening CC(C)OCCCNC(=O)c1ccc2c(c1)S(=O)(=O)c1ccccc1C2=O returned KCNQ1 act inactive, hERG protect -13, KCNK3 block inactive, KCNK9 inh inactive, Kir21 inh 0.99 and KCNQ1 block inactive.
`Cc1ccc(NC(=O)CN(C)C2CCCCC2)cc1Cl` gave KCNQ1 act inactive, hERG protect -2, KCNK3 block inactive, KCNK9 inh inactive, Kir21 inh -0.08 and KCNQ1 block inactive.
Screening Cc1cccc(-c2noc(CN(C)S(=O)(=O)c3cc(Cl)ccc3Cl)n2)c1 returned KCNQ1 act inactive, hERG protect -7, KCNK3 block inactive, KCNK9 inh -8*, Kir21 inh -0.46, KCNQ1 block 8*, KCNQ1 inh valid active, CHO KCNQ1 ctr 0.35*, KCNQ2 spec inactive and KCNQ1 KCNE1 spec inactive.
Screening O=C(Nc1ccc(Br)c(C(F)(F)F)c1)c1ccccc1 returned KCNQ1 act inactive, hERG protect -14, KCNK3 block inactive, KCNK9 inh -7.7*, Kir21 inh -1.5, KCNQ1 block 6*, KCNQ1 inh valid 125*, CHO KCNQ1 ctr 0.4, KCNQ1 ephys val inactive, KCNQ2 spec 137%* and KCNQ1 KCNE1 spec 110%*.
Screening C/C=C/C1=CC(=O)C[C@H](c2ccc(OC)c(OC)c2)C1 returned KCNK3 block inactive.
`CC1CCN(c2nnc(-c3ccccc3)c3ccccc23)CC1` gave KCNQ1 act inactive, hERG protect -13, KCNK3 block inactive, KCNK9 inh inactive, Kir21 inh -0.52, KCNQ1 block 6*, KCNQ1 inh valid 92*, CHO KCNQ1 ctr 0.41, KCNQ1 ephys val inactive, KCNQ2 spec 90%* and KCNQ1 KCNE1 spec 143%*.
For Cc1cc(=O)[nH]c(SCC(=O)/C=C2\N(C)c3ccccc3C2(C)C)n1 the results were KCNQ1 act inactive, hERG protect -22, KCNK3 block inactive, KCNK9 inh inactive, Kir21 inh -0.97, KCNQ1 block 11*, KCNQ1 inh valid 106*, CHO KCNQ1 ctr 0.48, KCNQ1 ephys val inactive, KCNQ2 spec 88%* and KCNQ1 KCNE1 spec 79%*.
`Cc1ccc(OCCCCN2CCCCC2)c(C)c1` gave KCNQ1 act inactive, hERG protect -3, KCNK3 block inactive, KCNK9 inh inactive, Kir21 inh 0.68 and KCNQ1 block inactive.
`O=C(Nc1ccccn1)c1cc(-c2cccc(Cl)c2)nc2ccccc12` gave KCNQ1 act inactive, hERG protect -19, KCNK3 block inactive, KCNK9 inh inactive, Kir21 inh -0.1, KCNQ1 block 7*, KCNQ1 inh valid 92*, CHO KCNQ1 ctr 0.41, KCNQ1 ephys val inactive, KCNQ2 spec 115%* and KCNQ1 KCNE1 spec 151%*.
`CCN(CC)CCN(C(=O)c1ccc2c(c1)OCCO2)c1nc2cc3c(cc2s1)OCO3` gave KCNQ1 act inactive, hERG protect -14, KCNK3 block inactive, KCNK9 inh inactive, Kir21 inh -1.4, KCNQ1 block 7*, KCNQ1 inh valid 50*, CHO KCNQ1 ctr 0.47, KCNQ2 spec 81%* and KCNQ1 KCNE1 spec 84%*.
CCCCCCCSc1ncnc2[nH]ncc12 was read as KCNK3 block inactive.
`O=C(Nc1cccc(Cl)c1)OCCN1CCN(Cc2ccccc2)CCC1=O` gave KCNQ1 act inactive, hERG protect -17, KCNK3 block inactive, KCNK9 inh inactive, Kir21 inh -0.11, KCNQ1 block 11*, KCNQ1 inh valid 70*, CHO KCNQ1 ctr 0.49, KCNQ2 spec 99%* and KCNQ1 KCNE1 spec 46%*.
Screening CCCCN(CC(=O)NC1CCCC1)C(=O)C(=O)Nc1ccc2c(c1)OCCO2 returned KCNQ1 act inactive, hERG protect -2, KCNK3 block inactive, KCNK9 inh inactive, Kir21 inh 1.1 and KCNQ1 block inactive.
For COC(=O)c1cc(-c2ccc(S(=O)(=O)N3CCCC3)cc2)c(C(F)(F)F)s1 the results were KCNQ1 act inactive, hERG protect -11, KCNK3 block inactive, KCNK9 inh inactive, Kir21 inh -1.4 and KCNQ1 block inactive.
For Cc1ccc(NC(=S)Nc2ccc(OC(F)F)c(Cl)c2)cc1F the results were KCNQ1 act inactive, hERG protect -34, KCNK3 block inactive, KCNK9 inh inactive, Kir21 inh 0.39, KCNQ1 block 14*, KCNQ1 inh valid 88*, CHO KCNQ1 ctr 0.49, KCNQ1 ephys val inactive, KCNQ2 spec inactive and KCNQ1 KCNE1 spec inactive.

Screening results deposited in PubChem BioAssay by Johns Hopkins Ion Channel Center.
